Calls of active or inactive are those of the source. The calls are words filed in the database; no cut-off is given here.
Key:
[1] = system: Liver microsomes; assay: Metabolic stability in human liver microsomes assessed as half life after 60 mins by HPLC in presence of NADPH; format: ADME, Microsome; settings: 1 h
Procedure, shortened: (§1)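 Liver microsomes (0.5 mg protein) in potassium phosphate buffer, pH 7.4, with an NADPH-generating system (NADP+, glucose-6-phosphate, G6P dehydrogenase), DETAPAC and MgCl2. Test compound added at 40 µM and incubated at 37 °C with shaking. Samples stopped with CH2Cl2/2-propanol at 0, 10, 25, 40 and 60 min. Substrate loss measured by HPLC and half-life calculated.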

[2] = system: Mus musculus; assay: Antidepressant activity in ICR mouse assessed as decrease in immobility duration at 10 umol/kg, ip administered 30 mins prior to test after 1 week by forced swimming test; format: functional, organism-based
Procedure, shortened: (§2)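 Male ICR mice (26.2 ± 0.3 g), 12 h light cycle. Drug in 0.9% saline with 5% DMSO, given i.p. 30 min before the forced-swim test. Lower doses were tested first, then higher doses 1 week later after re-randomization. Swim pretest on 2 successive days, test 24 h later: 6 min in a cylinder with 28 cm of water at 23 ± 1°C, recording immobility. n = 9–11; ANOVA with Dunnett's test.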

[3] = system: Mus musculus; assay: Antidepressant activity in BALB/c mouse assessed as decrease in immobility duration at 1 mg/kg, ip administered 23 hrs, 5 hrs and 1 hr prior to test measured after 4 weeks by forced swimming test; format: functional, organism-based; design: dose 1 mg/kg
Procedure, shortened: (§3)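 Male Balb/c mice (22.4 ± 0.1 g), second session run 4 weeks after the first. Drug in 0.9% saline with 5% DMSO (vehicle alone as control), given i.p. 23, 5 and 1 hr before the forced-swim test, with no pretest training. Each mouse was placed 6 min in a water-filled cylinder (23 ± 1°C) and immobility duration recorded. n = 10–11; one-way ANOVA with Dunnett's test.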

[4] = target: 3',5'-cyclic-AMP phosphodiesterase 4A (Homo sapiens, UniProt P27815); assay: Inhibition of human recombinant PDE4A1 assessed as inhibition of cAMP hydrolysis
[5] = system: Mus musculus; assay: Antidepressant activity in ICR mouse assessed as decrease in immobility duration at 1 umol/kg, ip administered 30 mins prior to test by forced swimming test; format: functional, organism-based; procedure, shortened: as §2
[6] = Metabolic stability in mouse liver microsomes assessed as half life at 40 uM after 60 mins by HPLC in presence of NADPH; format: ADME, Microsome; settings: 1 h; procedure, shortened: as §1
[7] = system: Mus musculus; assay: Antidepressant activity in ICR mouse assessed as decrease in immobility duration at 5 umol/kg, ip administered 30 mins prior to test after 1 week by forced swimming test; format: functional, organism-based; procedure, shortened: as §2
[8] = system: Mus musculus; assay: Antidepressant activity in ICR mouse assessed as decrease in immobility duration at 0.5 umol/kg, ip administered 30 mins prior to test by forced swimming test; format: functional, organism-based; procedure, shortened: as §2
[9] = system: Mus musculus; assay: Antidepressant activity in BALB/c mouse assessed as decrease in immobility duration at 37.4 umol/kg, ip administered 23 hrs, 5 hrs and 1 hr prior to test measured after 4 weeks by forced swimming test; format: functional, organism-based; procedure, shortened: as §3
[10] = target: 3',5'-cyclic-AMP phosphodiesterase 4B (Homo sapiens, UniProt Q07343); assay: Inhibition of human recombinant PDE4B3 assessed as inhibition of cAMP hydrolysis
[11] = target: T1, Sodium-dependent dopamine transporter (Homo sapiens, UniProt Q01959); assay: Displacement of [3H]dopamine from human recombinant DAT expressed in HEK293 cells by scintillation counting; format: cell-based
Procedure, shortened: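 Suspended HEK-hDAT cells preincubated 10 min at 25 °C with test compound in Krebs-HEPES buffer. [3H]dopamine then added (20 nM final) for 10 min. Uptake stopped by filtration onto polyethylenimine-soaked GF/C filters, and radioactivity counted. Specific uptake defined with 5 µM mazindol. Triplicates, 3–4 experiments; Ki by Cheng-Prusoff.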

[12] = system: Mus musculus; assay: Antidepressant activity in ICR mouse assessed as decrease in immobility duration at 40 mg/kg, ip by forced swimming test; format: functional, organism-based; design: dose 40 mg/kg
[13] = system: Mus musculus; assay: Antidepressant activity in BALB/c mouse assessed as decrease in immobility duration at 20 mg/kg, ip administered 30 mins prior to test by forced swimming test; format: functional, organism-based; design: dose 20 mg/kg
Procedure, shortened: (§4)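 Acute dosing in male Balb/c mice (22.4 ± 0.1 g), i.p. 30 min before the forced-swim test. Vehicle was saline with 5% DMSO. Pretest swims were given on two successive days, then the test 24 h later. Each swim lasted 6 min in a cylinder of water 28 cm deep at 23 ± 1°C, scoring immobility (upright floating). n = 10–11. One-way ANOVA with Dunnett's test.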

[14] = system: Mus musculus; assay: Antidepressant activity in ICR mouse assessed as decrease in immobility duration at 65 umol/kg, ip administered 30 mins prior to test by forced swimming test; format: functional, organism-based
[15] = system: Mus musculus; assay: Antidepressant activity in BALB/c mouse assessed as decrease in immobility duration at 32.3 umol/kg, ip administered 23 hrs, 5 hrs and 1 hr prior to test measured after 4 weeks by forced swimming test; format: functional, organism-based
Procedure, shortened: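 Male Balb/c mice received subchronic i.p. dosing at 23, 5 and 1 hr before the forced-swim test, with no pretest training. This session ran 4 weeks after the acute session. Vehicle was saline with 5% DMSO. The swim lasted 6 min in a cylinder of water 28 cm deep at 23 ± 1°C, scoring immobility duration. n = 10–11. One-way ANOVA with Dunnett's test.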

[16] = system: Mus musculus; assay: Antidepressant activity in ICR mouse assessed as decrease in immobility duration at 0.5 mg/kg, ip once a day for 8 days by forced swimming test; format: functional, organism-based; design: dose 0.5 mg/kg
[17] = system: Mus musculus; assay: Antidepressant activity in ICR mouse assessed as decrease in immobility duration at 0.5 mg/kg, ip by forced swimming test; format: functional, organism-based; design: dose 0.5 mg/kg
[18] = system: Mus musculus; assay: Antidepressant activity in BALB/c mouse assessed as decrease in immobility duration at 37.4 umol/kg, ip administered 30 mins prior to test by forced swimming test; format: functional, organism-based
Procedure, shortened: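 Acute dosing in male Balb/c mice (22.4 ± 0.1 g). Drug in 0.9% saline with 5% DMSO, given i.p. 30 min before the forced-swim test. Swim pretest once daily on 2 successive days, then test 24 h later. Each session was 6 min in a cylinder filled to 28 cm with water at 23 ± 1°C, scoring immobility duration. n = 10–11; ANOVA with Dunnett's test.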

[19] = system: Mus musculus; assay: Antidepressant activity in BALB/c mouse assessed as decrease in immobility duration at 35.5 umol/kg, ip administered 30 mins prior to test by forced swimming test; format: functional, organism-based; procedure, shortened: as §4
[20] = target: T2, Sodium-dependent noradrenaline transporter (Homo sapiens, UniProt P23975); assay: Displacement of [3H]norepinephrine from human recombinant NET expressed in HEK293 cells by scintillation counting; format: cell-based
[21] = target: 3',5'-cyclic-AMP phosphodiesterase 4D (Homo sapiens, UniProt Q08499); assay: Inhibition of human recombinant PDE4D3
[22] = target: T2, Sodium-dependent noradrenaline transporter; assay: Displacement of [125I]RTI-55 from human recombinant NET expressed in HEK293 cells by scintillation counting; format: cell-based
[23] = target: T1, Sodium-dependent dopamine transporter; assay: Displacement of [125I]RTI-55 from human recombinant DAT expressed in HEK293 cells by scintillation counting; format: cell-based
[24] = target: T3, Sodium-dependent serotonin transporter (Homo sapiens, UniProt P31645); assay: biochemical; format: cell-based, HEK293
[25] = target: T3, Sodium-dependent serotonin transporter; format: cell-based, HEK293

Sequence of 3',5'-cyclic-AMP phosphodiesterase 4A (P27815 whole entry): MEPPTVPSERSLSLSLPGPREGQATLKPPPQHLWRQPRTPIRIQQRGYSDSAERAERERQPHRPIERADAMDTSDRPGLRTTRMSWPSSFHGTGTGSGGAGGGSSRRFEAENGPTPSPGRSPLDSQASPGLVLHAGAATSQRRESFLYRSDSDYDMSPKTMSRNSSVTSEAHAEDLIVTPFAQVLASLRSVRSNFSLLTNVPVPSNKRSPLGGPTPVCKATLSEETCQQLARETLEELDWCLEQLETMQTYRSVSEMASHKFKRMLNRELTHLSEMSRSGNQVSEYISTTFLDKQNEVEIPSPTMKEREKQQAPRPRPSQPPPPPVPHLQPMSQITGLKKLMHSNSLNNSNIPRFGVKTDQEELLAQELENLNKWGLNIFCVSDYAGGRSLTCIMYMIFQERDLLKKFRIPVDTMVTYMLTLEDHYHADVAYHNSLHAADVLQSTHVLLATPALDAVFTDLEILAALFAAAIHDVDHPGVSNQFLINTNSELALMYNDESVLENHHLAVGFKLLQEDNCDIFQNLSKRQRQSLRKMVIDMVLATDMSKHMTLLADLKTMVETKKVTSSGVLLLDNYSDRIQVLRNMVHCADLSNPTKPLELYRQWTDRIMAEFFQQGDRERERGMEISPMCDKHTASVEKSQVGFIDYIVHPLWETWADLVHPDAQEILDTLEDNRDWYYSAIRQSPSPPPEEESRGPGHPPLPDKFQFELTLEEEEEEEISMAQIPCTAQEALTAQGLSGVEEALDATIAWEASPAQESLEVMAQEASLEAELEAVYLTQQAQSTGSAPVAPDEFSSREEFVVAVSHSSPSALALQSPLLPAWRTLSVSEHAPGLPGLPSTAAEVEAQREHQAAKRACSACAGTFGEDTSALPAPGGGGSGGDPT
Sequence of 3',5'-cyclic-AMP phosphodiesterase 4B (Q07343 whole entry): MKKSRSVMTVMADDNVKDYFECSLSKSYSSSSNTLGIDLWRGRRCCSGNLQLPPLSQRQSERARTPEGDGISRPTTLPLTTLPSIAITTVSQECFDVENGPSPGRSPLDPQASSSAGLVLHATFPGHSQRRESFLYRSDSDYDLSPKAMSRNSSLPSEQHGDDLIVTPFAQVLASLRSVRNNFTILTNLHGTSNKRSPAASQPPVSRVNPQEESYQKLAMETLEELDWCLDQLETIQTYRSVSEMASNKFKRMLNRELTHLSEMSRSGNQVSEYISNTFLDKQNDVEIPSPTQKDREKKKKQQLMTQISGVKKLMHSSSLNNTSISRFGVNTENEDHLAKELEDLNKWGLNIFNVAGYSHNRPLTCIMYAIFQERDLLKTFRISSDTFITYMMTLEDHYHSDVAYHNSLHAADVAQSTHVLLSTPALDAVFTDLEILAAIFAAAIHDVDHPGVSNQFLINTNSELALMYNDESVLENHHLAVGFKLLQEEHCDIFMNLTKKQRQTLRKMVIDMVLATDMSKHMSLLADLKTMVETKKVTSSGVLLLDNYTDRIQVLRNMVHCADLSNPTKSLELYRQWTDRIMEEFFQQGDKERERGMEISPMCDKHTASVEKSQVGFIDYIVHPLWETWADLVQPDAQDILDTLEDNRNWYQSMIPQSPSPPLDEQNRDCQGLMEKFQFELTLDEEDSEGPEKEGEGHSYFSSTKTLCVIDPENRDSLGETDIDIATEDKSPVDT
T3 sequence (P31645 whole entry): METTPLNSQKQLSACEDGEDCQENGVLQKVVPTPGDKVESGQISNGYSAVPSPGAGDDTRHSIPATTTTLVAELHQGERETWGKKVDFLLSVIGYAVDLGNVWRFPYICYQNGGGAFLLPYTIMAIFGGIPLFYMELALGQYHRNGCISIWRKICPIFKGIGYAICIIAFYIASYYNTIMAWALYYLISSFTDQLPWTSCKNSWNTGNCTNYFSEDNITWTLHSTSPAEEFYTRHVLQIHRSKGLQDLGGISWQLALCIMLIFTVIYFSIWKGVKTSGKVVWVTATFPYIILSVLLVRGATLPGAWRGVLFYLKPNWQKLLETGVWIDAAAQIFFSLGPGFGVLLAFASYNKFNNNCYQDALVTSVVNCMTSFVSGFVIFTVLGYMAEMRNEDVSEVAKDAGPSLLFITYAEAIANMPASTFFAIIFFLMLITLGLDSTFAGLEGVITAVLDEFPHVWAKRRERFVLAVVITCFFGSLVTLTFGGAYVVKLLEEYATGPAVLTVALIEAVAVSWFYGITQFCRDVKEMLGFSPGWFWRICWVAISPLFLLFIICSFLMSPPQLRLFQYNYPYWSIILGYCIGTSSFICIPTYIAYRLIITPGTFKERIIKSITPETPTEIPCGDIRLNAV
T1 sequence (Q01959 whole entry): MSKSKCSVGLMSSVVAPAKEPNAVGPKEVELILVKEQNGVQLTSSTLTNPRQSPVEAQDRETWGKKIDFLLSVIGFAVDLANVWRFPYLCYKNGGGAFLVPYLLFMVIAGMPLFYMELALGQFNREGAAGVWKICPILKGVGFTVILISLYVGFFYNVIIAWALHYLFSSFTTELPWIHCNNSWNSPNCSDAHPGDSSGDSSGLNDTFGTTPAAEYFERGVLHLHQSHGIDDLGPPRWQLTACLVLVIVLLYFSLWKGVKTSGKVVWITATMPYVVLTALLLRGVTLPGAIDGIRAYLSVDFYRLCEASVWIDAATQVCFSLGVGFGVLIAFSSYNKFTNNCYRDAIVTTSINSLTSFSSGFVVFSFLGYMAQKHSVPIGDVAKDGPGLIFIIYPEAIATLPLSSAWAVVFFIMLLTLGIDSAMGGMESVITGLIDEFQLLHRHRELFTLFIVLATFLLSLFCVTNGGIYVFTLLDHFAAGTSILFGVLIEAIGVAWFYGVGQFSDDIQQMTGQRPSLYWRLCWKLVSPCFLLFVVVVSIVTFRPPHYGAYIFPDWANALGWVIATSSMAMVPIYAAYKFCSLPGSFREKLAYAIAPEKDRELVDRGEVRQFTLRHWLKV
T2 sequence (P23975 whole entry): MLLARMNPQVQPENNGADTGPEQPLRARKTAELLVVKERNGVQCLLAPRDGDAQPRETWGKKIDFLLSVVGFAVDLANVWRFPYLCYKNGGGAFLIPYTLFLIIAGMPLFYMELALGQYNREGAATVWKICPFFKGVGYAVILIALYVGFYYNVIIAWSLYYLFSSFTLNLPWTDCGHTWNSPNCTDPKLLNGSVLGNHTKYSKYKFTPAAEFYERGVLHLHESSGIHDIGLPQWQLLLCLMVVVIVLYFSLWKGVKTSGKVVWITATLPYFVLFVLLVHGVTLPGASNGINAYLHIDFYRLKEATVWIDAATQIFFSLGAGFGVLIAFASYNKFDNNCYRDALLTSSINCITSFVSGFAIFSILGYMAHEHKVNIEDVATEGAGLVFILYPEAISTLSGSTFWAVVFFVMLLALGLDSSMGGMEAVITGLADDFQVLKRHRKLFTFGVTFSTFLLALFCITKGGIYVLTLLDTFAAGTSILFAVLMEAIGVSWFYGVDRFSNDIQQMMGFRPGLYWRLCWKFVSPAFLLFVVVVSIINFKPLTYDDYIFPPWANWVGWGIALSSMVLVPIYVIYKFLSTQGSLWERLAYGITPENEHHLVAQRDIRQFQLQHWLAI
Sequence of 3',5'-cyclic-AMP phosphodiesterase 4D (Q08499 whole entry): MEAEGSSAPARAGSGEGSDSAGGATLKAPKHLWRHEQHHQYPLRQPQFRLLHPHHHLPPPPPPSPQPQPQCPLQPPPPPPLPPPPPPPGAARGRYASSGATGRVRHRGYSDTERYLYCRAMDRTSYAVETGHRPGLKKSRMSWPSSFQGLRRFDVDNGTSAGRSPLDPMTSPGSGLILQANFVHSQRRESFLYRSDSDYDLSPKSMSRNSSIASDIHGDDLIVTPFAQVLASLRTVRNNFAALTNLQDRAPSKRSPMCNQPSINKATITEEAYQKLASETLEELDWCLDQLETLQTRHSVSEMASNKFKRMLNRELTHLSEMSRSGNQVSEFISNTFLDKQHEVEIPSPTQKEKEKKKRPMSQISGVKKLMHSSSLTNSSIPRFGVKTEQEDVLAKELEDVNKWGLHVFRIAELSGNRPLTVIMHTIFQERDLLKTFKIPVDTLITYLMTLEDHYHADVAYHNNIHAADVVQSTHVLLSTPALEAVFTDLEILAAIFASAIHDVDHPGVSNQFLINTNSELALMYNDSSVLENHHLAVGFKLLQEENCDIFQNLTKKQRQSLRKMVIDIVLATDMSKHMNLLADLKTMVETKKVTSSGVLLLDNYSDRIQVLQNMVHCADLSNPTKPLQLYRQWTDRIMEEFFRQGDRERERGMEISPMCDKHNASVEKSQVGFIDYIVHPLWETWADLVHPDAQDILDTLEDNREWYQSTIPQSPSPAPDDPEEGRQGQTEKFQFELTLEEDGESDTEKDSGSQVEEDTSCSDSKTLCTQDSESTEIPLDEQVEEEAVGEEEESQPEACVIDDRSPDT

In the case of COc1ccc(C2=NNC(=O)C3CC=CCC23)cc1OC (configuration not stated), the Stability [1] is reported as “Stable”, the Activity [2] is reported as “Active” and the Activity [3] is reported as “Active”. For the same molecule, the Ki [4] was over 1000 nM, the Activity [5] was “Active” and the t1/2 [6] was 3.522 h. The Activity [7] was “Active”, the Activity [8] was “Active” and the Activity [9] was “Active”. The Ki [10] was 250 nM.

For CNCCC1CCC(CCc2cc(F)ccc2OC)O1 (configuration not stated), the IC50 [11] was over 100000 nM.

For CNCCC(Oc1ccc(C(F)(F)F)cc1)c1ccccc1 (configuration not stated), the Activity [12] was “Active”, the Activity [13] was “inactive” and the Activity [14] was “Active”. The Activity [15] was “inactive”.

With COc1ccc(C2CNC(=O)C2)cc1OC1CCCC1 (configuration not stated) the Activity [16] was “Active” and the Activity [17] was “inactive”.

In the case of COc1ccc(F)cc1CCC1CCC(CCN)O1 (configuration not stated), the Activity [9] is reported as “inactive” and the Activity [18] is reported as “inactive”.

With COc1ccc(F)cc1CCCC1CCC(CCN)O1 (configuration not stated) the Activity [19] was “inactive”.

In the case of COc1ccc(F)c(CCCC2CCC(CCNCCCCCN3N=C(c4ccc(OC)c(OC)c4)[C@H]4CC=CC[C@H]4C3=O)O2)c1 (mixture of isomers), the Stability [1] is reported as “Stable”, the Ki [4] is reported as over 1000 nM and the IC50 [20] is reported as 7440 nM. For the same molecule, the Ki [21] was 1.2 nM, the Ki [22] was 7440 nM and the IC50 [11] was 5340 nM. The Stability [6] was “Stable”, the Ki [10] was 500 nM and the Ki [23] was 5340 nM.

With COc1ccc(F)cc1CCC1CCC(CCNCCCCCN2N=C(c3ccc(OC)c(OC)c3)[C@H]3CC=CC[C@H]3C2=O)O1 (mixture of isomers) the Stability [1] was “Stable”, the Activity [2] was “Active” and the Activity [3] was “inactive”. For the same molecule, the Ki [4] was over 1000 nM, the Ki [24] was 156 nM and the Ki [21] was 2 nM. The IC50 [11] was 3560 nM, the Activity [5] was “Active” and the t1/2 [6] was 2.565 h. For the same molecule, the Activity [7] was “Active”, the Activity [8] was “Active” and the Ki [10] was 199 nM. For the same molecule, the IC50 [25] was 127 nM and the Ki [23] was 2480 nM.

Work on COc1ccc(C2=NN(CCCCCBr)C(=O)[C@@H]3CC=CC[C@H]23)cc1OC (racemic) yielded a Ki [24] of over 100000 nM, an IC50 [11] of over 100000 nM and an IC50 [25] of over 100000 nM. It also gave a Ki [23] of over 100000 nM.

Reference: ChEMBL document CHEMBL1152805, “Dual inhibitors of phosphodiesterase-4 and serotonin reuptake” (J Med Chem, 2009)
